Screening results: PubChem, The Scripps Research Institute Molecular Screening Center
Sampled rows, rich in hits. Any-hit rate of the full collection: about 1.8%.
NPY2 pot ag: NPY-Y2 potentiators or agonists, primary screen, cell-based. Neuropeptide Y receptor type 2 (Homo sapiens), P49146. 0.45% of 220,000 active. AID 1359, 2008. cells expressing NPY-Y2, potentiator/agonist read-out. activation, % at 3.6 µM; in the data active means activation above about 27%;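 further: cells stimulated with NPY near EC25 plus isoproterenol at EC100; 0% = vehicle plus submaximal agonist and 100% = vehicle plus saturating agonist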
Target sequence (P49146 whole entry, looked up): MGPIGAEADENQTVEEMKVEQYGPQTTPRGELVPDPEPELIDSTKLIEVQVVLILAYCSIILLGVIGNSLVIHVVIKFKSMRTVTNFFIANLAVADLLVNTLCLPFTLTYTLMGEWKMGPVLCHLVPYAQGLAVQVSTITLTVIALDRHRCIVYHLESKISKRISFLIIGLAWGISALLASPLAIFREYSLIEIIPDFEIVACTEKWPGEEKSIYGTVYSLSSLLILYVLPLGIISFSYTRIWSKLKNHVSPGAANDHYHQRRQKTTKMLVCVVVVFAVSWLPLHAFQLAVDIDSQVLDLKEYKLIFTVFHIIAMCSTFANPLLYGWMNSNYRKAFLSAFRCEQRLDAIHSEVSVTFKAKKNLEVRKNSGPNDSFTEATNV
NPY1 pot ag: NPY-Y1 receptor potentiators or agonists, primary screen, cell-based; NPY-Y1 expressing cells, potentiator/agonist activation; activation, % at 3.6 µM; 0.37% of 220,000 active; AID 1304, 2008; in the data active means activation above about 33%, passing the limit was not always enough;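 further: cells stimulated with NPY at EC10 then isoproterenol at EC100; 0% = low agonist plus stimulus and 100% = saturating agonist plus stimulus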
Target sequence (P25929 whole entry, looked up): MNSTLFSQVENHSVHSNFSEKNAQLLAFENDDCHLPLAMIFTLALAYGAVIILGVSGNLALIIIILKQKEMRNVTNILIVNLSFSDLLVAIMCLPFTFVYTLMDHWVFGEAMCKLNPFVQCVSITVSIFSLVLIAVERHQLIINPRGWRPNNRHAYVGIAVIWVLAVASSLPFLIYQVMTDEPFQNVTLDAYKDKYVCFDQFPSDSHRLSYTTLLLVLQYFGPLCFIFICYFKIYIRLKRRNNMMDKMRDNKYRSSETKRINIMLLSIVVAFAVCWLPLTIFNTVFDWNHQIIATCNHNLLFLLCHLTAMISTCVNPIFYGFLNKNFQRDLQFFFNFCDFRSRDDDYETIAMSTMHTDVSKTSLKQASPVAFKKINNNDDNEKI
NPY-Y2 antag: NPY-Y2 receptor antagonists, primary screen, cell-based. Neuropeptide Y receptor type 2 (Homo sapiens), P49146. NPY-Y2 expressing cells, antagonist mode. inhibition, % at 2.7 µM. 0.99% of 140,000 active. AID 793, 2007; in the data active means inhibition above about 17%;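 further: 0% = vehicle with agonist challenge and 100% = reference antagonist with challenge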
NPY-Y1 antag: NPY-Y1 receptor antagonists, primary screen, cell-based; Neuropeptide Y receptor type 1 (Homo sapiens), P25929; HEK293-CNG Y1 cells, membrane potential fluorescence; NPY at EC95, then isoproterenol; inhibition, % at 3.6 µM; 1% of 200,000 active;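 active means inhibition above the campaign mean inhibition of all tested compounds plus 3 SD, cut at about 20% in these data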;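 further: 0% = DMSO wells given NPY plus isoproterenol and 100% = isoproterenol alone without NPY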
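material = HEK293 cells with Y1 receptor plus CNG channel | also added = NPY 25 nM then isoproterenol 1 µM plus Ro 20-1724 25 µM | schedule = dye 3 h, compound 60 min room temperature, stimulation 45 min | measured by = membrane potential fluorescence | benchmarks = high control isoproterenol alone, low control NPY with isoproterenol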
NPY1 antag ctr: NPY-Y1 receptor antagonists, selectivity check, counter-screen for NPY-Y2 antagonist project, cell-based; shares compounds with NPY-Y2 antag; cell-based NPY-Y1 antagonism counterscreen; inhibition, % at 3.6 µM; 19% of 710 active; AID 1256, 2008;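 further: cells challenged with NPY then isoproterenol with cAMP sensed through a CNG channel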
NPY2 antag conf: NPY-Y2 receptor antagonists, retest of hits, confirmation, HEK293-CNG cells, membrane potential fluorescence, triplicate; inhibition, % at 2.8 µM; shares compounds with NPY-Y2 antag; HEK293 NPY-Y2 CNG channel; 32% of 710 active; AID 1257, 2008;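 active means mean inhibition of triplicate wells above the hit cutoff set in the primary screen, cut at about 17% in these data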;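 further: 0% = DMSO with NPY challenge and 100% = BIIE0246 high control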
NPY1 antag conf: NPY-Y1 receptor antagonists, retest of hits, confirmation, HEK293-CNG cells, membrane potential fluorescence, triplicate. AID 1254, 2008. cAMP; NPY challenge against isoproterenol-raised cAMP. inhibition, % at 3.6 µM. shares compounds with NPY-Y1 antag. 21% of 1,200 active;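 further: 0% = vehicle with agonist plus stimulus and 100% = stimulus alone without agonist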
NPY-Y2 antag ct: NPY-Y2 receptor antagonists, selectivity check, confirmation, counter-screen for NPY-Y1 antagonist project, HEK293-CNG cells, membrane potential fluorescence, triplicate. AID 1255, 2008. inhibition, % at 3.6 µM. shares compounds with NPY-Y1 antag. 28% of 1,200 active. antagonism; cells given NPY, then isoproterenol; in the data active means inhibition above about 17%;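 further: 0% = DMSO with agonist challenge and 100% = reference antagonist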
Starred values were filed as active, the others as inactive; nt = no result shown; ! = a repeat was not active. Unless noted, no stated cut-off is given here; in the data, active means inhibition above about 20%; inactive means the rest.

SMILES	NPY2 pot ag	NPY1 pot ag	NPY-Y2 antag	NPY-Y1 antag	NPY1 antag ctr	NPY2 antag conf	others
Cc1cc(CN(C)C(=O)c2cc(COc3ccc(F)cc3Cl)on2)n[nH]1	-12.4	-11.5	nt	-5.4	nt	nt
COc1ccc(C2=C(CN(C)C)C(c3ccccc3)c3ccccc3O2)cc1 (stereo unspecified)	-20.9	-17.0	18.1*!	23.5*!	24.9*	34.3*
Nc1ccc(Nc2ccccc2)c(Cl)c1	17.6	19.0	1.7	-3.0	nt	nt
Cc1nc(C(=O)Nc2cccc(Cl)c2)nn1-c1cc(OC(C)C)c(Cl)cc1Cl	-35.6	-40.0	17.2*	18.4	20.2*	15.5
COC(=O)c1cc(-c2ccc(OC)c(OC)c2)on1	-23.5	-36.5	28.1*	12.2	27.6*	50.2*
Cc1cnc(NC(=O)c2c(-c3ccccc3)noc2C)s1	1.4	18.9	nt	nt	nt	nt
O=C(C[n+]1cc(-c2ccccc2)n2c1CCC2)OCc1ccccc1	1.1	2.3	6.0	3.9	nt	nt
COC(=O)c1ccc(OC)c(CSc2nnc(COc3ccccc3)o2)c1	-3.6	-34.4	18.0*	13.2	7.2	10.9
O=S(=O)(NCc1ccc2c(c1)OCO2)c1ccc2c(c1)oc1ccccc12	-8.9	-29.8	8.5	21.5*	nt	nt	NPY1 antag conf=16.9;NPY-Y2 antag ct=19.0*
CC1=C(C(=O)OC(C)(C)C)C(c2cccs2)NC(=O)N1 (stereo unspecified)	-0.5	7.8	2.0	2.1	nt	nt
CCCC(=O)OCCNc1cc(SCCC(=O)OC)c2nonc2c1[N+](=O)[O-]	4.8	-9.4	-0.3	-3.1	nt	nt
CCC(c1nnnn1Cc1ccc2c(c1)OCO2)N1CCN(c2ccc(F)cc2)CC1 (stereo unspecified)	8.5	0.8	19.1*	15.4	8.3	8.1
O=C1COc2ccc(C(=O)COC(=O)c3ccco3)cc2N1	-2.6	7.9	nt	nt	nt	nt
CCOc1ccc(NC(=O)CN(C)CC(=O)Nc2ccc(Br)cc2F)cc1OCC	-10.8	-6.2	nt	11.1	nt	nt
COc1ccc(CN(CC2CCC(C(=O)O)CC2)C(=S)Nc2cc(C)ccc2C)cc1 (stereo unspecified)	4.3	-8.9	nt	2.9	nt	nt
COc1cc(/C=N/NC(N)=O)ccc1OCC(=O)Nc1ccc(C)c(C)c1	-15.6	-14.4	17.8*	-0.7	11.0	34.0*
COc1ccc(Br)cc1CN(C)CC(=O)NCCc1ccccc1	-15.6	-1.1	nt	6.7	nt	nt
Cc1ccc(S(=O)(=O)Nc2cc(C)nn2-c2ccccc2)cc1	7.1	-11.1	1.8	33.0*	nt	nt	NPY1 antag conf=-1.5;NPY-Y2 antag ct=-0.8
Cc1ccc(-n2c3c(c(=O)[nH]c2=O)C(NS(=O)(=O)c2ccc(Cl)cc2)(C(F)(F)F)C(=O)N3)cc1 (stereo unspecified)	-7.0	2.0	1.8	2.1	nt	nt
COc1cc(/C=C/C(=O)OCC(=O)NC2CCS(=O)(=O)C2)ccc1O (stereo unspecified)	-1.1	0.4	-1.0	-1.3	nt	nt
CC(C)NC(=O)CSc1nncn1-c1ccccc1	2.6	5.2	18.2*	0.6	0.1	1.0
Cc1ccc(-n2nc(C(=O)c3ccccc3)n3c(=O)c(Cc4ccccc4)nnc23)cc1	-21.3	-41.1	18.0*	17.0	73.0*	99.0*
Cc1cc(C)c(NC(=O)COC(=O)CSc2ccc(Br)cc2C)c(C)c1	1.0	2.5	17.6*	6.2	5.7	6.8
Cc1ccc(CS/C(Nc2ccccc2C)=C(\C#N)C(=O)NCc2ccco2)c(C)c1	-11.7	-3.6	4.0	16.6	nt	nt
CCOc1nc(SCCOc2ccc(C)cc2)nc(N(C)C)n1	-14.0	-48.4	10.9	11.8	nt	nt
SMILES	NPY2 pot ag	NPY1 pot ag	NPY-Y2 antag	NPY-Y1 antag	NPY1 antag ctr	NPY2 antag conf	others
COc1cc(C=O)ccc1OCCOCCOc1ccccc1Cl	1.9	-7.5	2.0	20.5*	nt	nt	NPY1 antag conf=2.9;NPY-Y2 antag ct=3.9
O=C(CC1C(=O)N(c2ccccc2)C(=O)N1Cc1ccco1)Nc1ccccc1 (stereo unspecified)	-6.1	5.8	nt	-4.3	nt	nt
Cc1c(C(=O)NCc2ccc3c(c2)OCO3)oc2ccc(Br)cc12	-23.8	-29.6	22.2*	8.8	14.1	12.4
O=C(O)CSc1ccc2ccccc2n1	-22.5	-29.1	9.6	20.4*	nt	nt	NPY1 antag conf=5.3;NPY-Y2 antag ct=10.7
Cc1nc(-c2nnc(SCC(=O)Nc3ccc(C(F)(F)F)cc3)n2C)cs1	-8.8	2.9	nt	nt	nt	nt
Nn1c(CSc2nc3ccccc3o2)nnc1CSc1nc2ccccc2o1	-38.6	-65.3	17.4*	16.5	12.8	15.1
Cc1ccccc1COC(=O)c1nn(-c2ccccc2)nc1N	-25.9	-32.2	nt	19.4	nt	nt
O=C(OCCN1C(=O)c2ccccc2C1=O)c1cc(=O)[nH]c2ccccc12	-11.1	-8.4	1.2	6.1	nt	nt
O=S(=O)(c1cccc(NC(=S)N2CCN(c3ccc(F)cc3)CC2)c1)C(F)F	8.8	8.8	-2.4	-9.6	nt	nt
COC(=O)c1cc2c(ccn2-c2ccc(F)cc2)n1Cc1ccc(C#N)cc1	0.6	0.0	18.7*	1.1	10.4	9.5
CCc1cccc(CC)c1NC(=O)COC(=O)c1ccccc1-c1nc2ccccc2s1	14.5	-18.7	19.7*	9.2	14.4	21.2*
COc1ccc(/C=C/C(=O)NC(C)CCc2ccccc2)cc1 (stereo unspecified)	2.6	1.8	22.3*	19.0	11.1	7.3
Cc1cc(-c2ccccc2)c(C#N)c(=S)[nH]1	-12.1	-33.9	17.1*	7.1	4.6	6.7
CCOC(=O)C1CCCN(Cc2ccccc2C)C1 (stereo unspecified)	1.0	8.9	17.4*	1.2	0.2	-0.3
O=C(CNC1CCCCCC1)Nc1ccc(N2CCCC2)cc1	-10.4	16.9	5.7	-5.2	nt	nt
CCN(CC)S(=O)(=O)c1ccc(OC)c(NC(=O)CSc2cc(Cl)ccc2Cl)c1	-3.2	-16.7	-2.2	3.5	nt	nt
O=C(CN1C(=O)C2CC=CCC2C1=O)Nc1nnc(SCc2ccc(Cl)cc2)s1 (stereo unspecified)	-14.3	-25.3	15.1	23.9*	nt	nt	NPY1 antag conf=8.6;NPY-Y2 antag ct=10.4
Cc1ccc(C(=O)Nn2cnnc2)cc1S(=O)(=O)N1CCOCC1	5.1	1.9	nt	nt	nt	nt
COC(=O)c1ccc(C(=O)OC)c(-n2c(=O)c3ccccc3c3ccccc3c2=O)c1	11.5	22.5	18.7*	-0.3	7.6	15.6
